Screen size: about 340,000 compounds; about 3,000 (0.88%) were called active.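 Rule for the calls: active = inhibition above about 50% at 20 µM (limit read from the data); inactive = the rest.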 Shown is part of a subset that was picked to be rich in actives.
The compounds below were run against Carboxy-terminal domain RNA polymerase II polypeptide A small phosphatase 1 (Homo sapiens) (UniProt Q9GZU7) (assay: Scp-1 phosphatase inhibitors, primary screen, biochemical, colorimetric, uHTS (AID 493091;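 note: plate controls were DMSO wells with enzyme for no effect and wells lacking enzyme for full effect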)). Conditions: Recombinant Scp1, phosphopeptide, malachite green phosphate absorbance; at 20 µM; active compounds read high.
Sequence of Carboxy-terminal domain RNA polymerase II polypeptide A small phosphatase 1 (Homo sapiens) (Q9GZU7 76-261 limits assumed): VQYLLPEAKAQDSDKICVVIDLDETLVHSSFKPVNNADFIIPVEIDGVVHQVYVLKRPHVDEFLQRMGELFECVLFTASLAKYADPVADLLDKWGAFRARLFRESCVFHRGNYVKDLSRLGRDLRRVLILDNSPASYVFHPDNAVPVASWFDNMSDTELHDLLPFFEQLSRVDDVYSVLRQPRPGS
Outline: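 Test system: SCP-1 catalytic domain; Buffer or medium: Acidic Tris acetate buffer with magnesium and detergent; Also added: Phosphorylated 17-residue peptide substrate; Compound: single 20 µM dose, 1% DMSO; Schedule: enzyme reaction 45 min at room temperature, colour 5 min, stabilisation 30 min; Signal: Phosphate-binding colour reagent, absorbance read at 630 nm.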

| SMILES | inhibition |
| --- | --- |
| COc1c(C(C)C)oc2cc3oc(=O)ccc3cc12 | -9.44% (inactive) |
| COc1ccccc1CN1CCNC(=O)C1CC(=O)N(C)CC1CCOCC1 (stereo not drawn) | -2.19% (inactive) |
| Cc1cc(O)c(C2(O)C(=O)Nc3ccccc32)cc1C (stereo not drawn) | 2.83% (inactive) |
| CN(Cc1ccccc1)C(=O)c1ccc(NC2=NC3CS(=O)(=O)CC3S2)cc1 (stereo not drawn) | -3.86% (inactive) |
| COc1ccc(NS(=O)(=O)c2cccc3nsnc23)cc1Cl | -12.1% (inactive) |
| COCCCn1c(Cc2csc(Nc3cccc(Cl)c3)n2)nnc1SCC(=O)OC1CCCCC1 | 58.9% (active) |
| C=CCn1cc(C(=O)NCc2ccc(Cl)cc2)c(=O)c2cc(S(=O)(=O)N(CC)CC)ccc21 | -4.15% (inactive) |
| O=C(Cn1cnc2ccccc2c1=O)Nc1cccc(S(=O)(=O)N2CCCCC2)c1 | -7.43% (inactive) |
| O=C(Nc1cccnc1)c1cc2cc(Br)ccc2oc1=O | 101% (active) |
| Cc1ccc(NC(=O)CN(C)C(=O)c2ccc(Br)o2)cc1 | 1.38% (inactive) |
| COc1cccc(CC(=O)OCC(=O)NCc2ccc3c(c2)OCO3)c1 | 64.5% (active) |
| C/C=C(/C)C(=O)Nc1cccc(C2=NOC3(C2)C[C@@H](C(N)=O)N(C(=O)C2(C)CC2)C3)c1 (stereo partly drawn) | -2.33% (inactive) |
| Cc1noc(C)c1NC(=O)Nc1ccc2c(c1)C(=O)N([C@H](C)CO)C[C@H](C)[C@@H](CN(C)C(=O)Nc1ccc(C(F)(F)F)cc1)O2 | 50.3% (active) |
| CCC(=O)N(CCc1ccccc1)Cc1cc2cc(C)ccc2[nH]c1=O | -1.18% (inactive) |
| C=CC1=C(C(=O)O)N2C(=O)[C@@H](NC(=O)/C(=N/OCC(=O)O)c3csc(N)n3)[C@H]2SC1 | 65.5% (active) |
| Cc1nnc(SCC(=O)Nc2ccc(S(=O)(=O)Nc3ccc(Cl)nn3)cc2)s1 | 79.2% (active) |
| O=S(=O)(Nc1ccc(O)c2ccccc12)c1ccc(OC(F)(F)F)cc1 | -14.4% (inactive) |
| COc1cc(/C=N/NC(=O)c2cc(-c3ccccc3C)nc3ccccc23)cc(OC)c1O | -6.97% (inactive) |
| O=C(C1CCC1)N1CCN(c2ccccc2)CC1 | -5.05% (inactive) |
| COc1ccccc1N1CCN(CC(=O)NC(=O)NCc2ccco2)CC1 | -8.28% (inactive) |
| CC1C(=O)C(C)C(c2ccc(O)cc2)NC1c1ccc(O)cc1 (stereo not drawn) | -7.74% (inactive) |
| COc1ccc(S(=O)(=O)NCCCCOc2ccc(Cl)cc2)cc1 | -3.96% (inactive) |

| SMILES | inhibition |
| --- | --- |
| O=C(N/N=C/c1ccccc1O)/C(=C/c1ccccc1)CCO | -13.2% (inactive) |
| CC(=O)Nc1ccc(NC(=O)CSc2nnc(C3CC3)n2-c2ccccc2)cc1 | 3.64% (inactive) |
| CC1CC(=O)N(CC(=O)Nc2cccc(Cl)c2)c2ccccc2S1(=O)=O (stereo not drawn) | -2.39% (inactive) |
| COc1ccc(Cl)cc1C=CC=Nc1ccc(S(N)(=O)=O)cc1 | -0.31% (inactive) |
| CCn1cc(C(=O)NCC(=O)NC(C)(C)CO)c(=O)c2cc3c(cc21)OCO3 | -9.05% (inactive) |
| COC(=O)c1cc(OC)c(OC)cc1NC(=O)C1CCCO1 (stereo not drawn) | -6.55% (inactive) |
| O=C(COC(=O)CCC(=O)c1cccs1)NCc1ccco1 | 96.1% (active) |
| Cc1nc2ccc(C(=O)N(C)CC3CCCN(CCc4ccc(Cl)cc4)C3)cc2[nH]1 (stereo not drawn) | -5.73% (inactive) |
| O=c1ccc2c(-c3ccccc3S(=O)(=O)O)c3ccc(O)c(O)c3oc-2c1O | 64.1% (active) |
| CCOC(=O)C1(S(=O)(=O)c2ccc(Cl)cc2)CCN(Cc2ccccc2)CC1 | -6.96% (inactive) |
| CCOc1ccc(Nc2nc(Cc3nnc(SCC(=O)NC4CCCC4)n3C)cs2)cc1 | -5.22% (inactive) |
| Cc1c(Cl)c([N+](=O)[O-])nn1CCCC(=O)NC(C)c1ccccc1 (stereo not drawn) | -27.1% (inactive) |
| CC1CCN(c2ccc(C(=O)Nc3nnc(C4CC4)s3)cc2[N+](=O)[O-])CC1 | -0.75% (inactive) |
| O=C(NNC(=O)c1ccc2ccccc2c1)c1ccc(Cl)cc1 | 99.5% (active) |
| O=C(CSc1ncn[nH]1)NCc1ccc2c(c1)OCO2 | -1.73% (inactive) |
| CC1CN(S(=O)(=O)c2ccccc2)C(C)CN1S(=O)(=O)c1ccccc1 (stereo not drawn) | 15.5% (inactive) |
| O=C(C1CCCO1)N1CCN(S(=O)(=O)c2ccc(Br)cc2)CC1 (stereo not drawn) | -5.02% (inactive) |
| N/C(=N\OC(=O)Cc1ccccc1[N+](=O)[O-])c1ccc(Br)cc1 | -4.88% (inactive) |
| CCCC(C(=O)N1CCOCC1)N1C(=O)C2C3C=CC(C3)C2C1=O (stereo not drawn) | 1.46% (inactive) |
| O=C(CN1C(=O)COc2ccc(Cl)cc21)N1CCOCC1 | 3.98% (inactive) |
| O=C(COC(=O)c1ccccc1O)NCc1ccco1 | 67.2% (active) |
| O=C(Cc1ccccc1Cl)N1CCN(c2ccccn2)CC1 | -2.92% (inactive) |

| SMILES | inhibition |
| --- | --- |
| CCOC(=O)c1cccc(NC(=O)c2ccc(F)cc2F)c1 | -7.13% (inactive) |
| COc1ccc2cc(C3=CC(=O)C[C@H](c4ccc5c(c4)OCO5)C3)ccc2c1 | -11% (inactive) |
| Cc1ccn2c(=O)nc(SCC(=O)NCc3ccc4c(c3)OCO4)nc2c1 | 73.6% (active) |
| COc1ccc(NC(=O)COC(=O)c2n[nH]c3ccccc23)c(OC)c1 | -9.82% (inactive) |
| C=CCOc1c2ccc(C(=O)N(CC)c3ccc(OC)cc3)cc2nn1C | -2.27% (inactive) |
| COc1ccc(OCC(=O)NNC(=O)c2ccc(-c3ccccc3)cc2)cc1 | 69.9% (active) |
| O=C1CCC/C=C\C[C@@H](CC(=O)N(CCO)Cc2ccccc2)C(=O)NCCO1 | -0.23% (inactive) |
| NS(=O)(=O)c1cccc(NC(=O)COC(=O)/C=C/c2ccco2)c1 | 26.2% (inactive) |
| Cc1cc(/C=C2\SC(=O)N(C)C2=O)c(C)n1-c1cccc(C(=O)O)c1 | 54.7% (active) |
| CC(C)NC(=O)NC(=O)COC(=O)c1ccc(NC(=O)CC#N)cc1 | -2.24% (inactive) |
| CN(C)CCCN(C(=O)c1ccc(S(=O)(=O)N2CCCCCC2)cc1)c1nc2ccc(Br)cc2s1 | 11.7% (inactive) |
| CC1CCN(c2ccc(S(=O)(=O)Nc3cc(C(=O)O)cc(C(=O)O)c3)cc2[N+](=O)[O-])CC1 | 54.5% (active) |
| COc1ccc(C(=O)COC(=O)CNC(=O)c2cccs2)cc1Br | -0.77% (inactive) |
| Cc1ccc(CNC(=O)C(=O)c2cn(CC(=O)N3CCCC3)c3ccccc23)cc1 | -10.2% (inactive) |
| COc1ccc(C(=O)N(Cc2ccccc2)c2ccc(C)cc2)cc1S(=O)(=O)N1CCOCC1 | -6.19% (inactive) |
| O=S1(=O)CC/C(=N\Nc2ccc(F)cc2)c2ccsc21 | -1.87% (inactive) |
| N#Cc1c(-c2cccs2)nc(SCC(=O)c2ccc(Br)cc2)[nH]c1=O | 64.9% (active) |
| O=C(/C=C/c1cccc([N+](=O)[O-])c1)NCCSCc1ccco1 | -5.27% (inactive) |
| O=C(Cc1ccc([N+](=O)[O-])cc1)N/N=C/c1ccco1 | -11.8% (inactive) |
| CCOc1cc(C2C(C(=O)OC(C)C)=C(C)NC3=C2C(=O)CCC3)cc([N+](=O)[O-])c1O (stereo not drawn) | -7.32% (inactive) |
| CCNc1ccc(C(=O)OCC(=O)N2c3ccccc3NC(=O)C2(C)C)cc1[N+](=O)[O-] | -9.83% (inactive) |
| CCOC(=O)C1=C(NC(=S)NC(=O)c2ccccc2)c2ccccc2CC1(C)C | -6.2% (inactive) |

| SMILES | inhibition |
| --- | --- |
| Cc1nc2cc(NC(=O)CSc3nc4c(C)cccc4cc3C#N)ccc2s1 | 20.8% (inactive) |
| CCn1ncc(CNC(=O)C2(C)CC2(Br)Br)c1C (stereo not drawn) | -6.32% (inactive) |
| CC(C)C(O)C1CCN(Cc2nc(Cc3ccccc3Cl)no2)CC1 (stereo not drawn) | -2.82% (inactive) |
| COc1ccc(N2CCN(C(=O)CSc3nnc4ncccn34)CC2)cc1 | -6.4% (inactive) |
| C#CCOCCOCCOCCNc1nc(N2CCN(C(=O)CCCCCCCCCCNC(=O)[C@H]([C@@H](C)CC)n3cc(CCCCN=C(N)N)nn3)CC2)nc(N2CCN(C(=O)CCCCCCCCCCNC(=O)[C@H](CO)n3cc(CCCSC)nn3)CC2)n1 | 53% (active) |
| CCOc1ccc(C(=O)CCN2CCOCC2)cc1 | -2.17% (inactive) |
| CC(C)(C)c1cc(P(=O)(c2ccccc2)c2ccccc2)ccc1O | 4.5% (inactive) |
| Cc1cccc(NC(=O)CSc2nc3c(c(=O)[nH]2)CCC3)c1C | -1.16% (inactive) |
| Clc1ccc(Cn2ncc3c(NCc4cccnc4)ncnc32)cc1 | 2.57% (inactive) |
| COc1cccc2sc(N(CCCN(C)C)C(=O)CCS(=O)(=O)c3ccccc3)nc12 | 8.55% (inactive) |
| Cc1nn2c(NCCN(C)C)c3c(nc2c1-c1ccccc1)CCC3 | -10.7% (inactive) |
| CCN(CC)CCN(C(=O)c1cccc([N+](=O)[O-])c1)c1nc2ccc(OC)cc2s1 | -1.97% (inactive) |
| COc1c(Br)cc2c(C)c(C(=O)N3CCOCC3)oc2c1Br | -4.18% (inactive) |
| CCOc1ccc(NC(=O)c2ccc(NC(=O)COC(=O)c3ccc(NC(=O)CC#N)cc3)cc2)cc1 | 85.9% (active) |
| COC(=O)c1ccc(-c2c(-c3ccccc3)ncc3cc(OC)c(OC)cc23)cc1 | 66.9% (active) |
| CC1(C)CCc2nc(SCc3ccccc3)c(C#N)cc2C1 | -11.5% (inactive) |
| COc1ccc(NC(=O)Nc2ccc3c(c2)C(=O)N([C@H](C)CO)C[C@H](C)[C@@H](CN(C)C(=O)Nc2ccc4c(c2)OCO4)O3)cc1 | 48.8% (inactive) |
| Cc1ccc(C(=O)N/N=C/c2cccc3ccccc23)cn1 | 0.35% (inactive) |
| COc1ccc(/C(O)=C2/C(=O)C(=O)N(CC3CCCO3)C2c2ccc(OC)c(OC)c2)cc1 (stereo not drawn) | -4.81% (inactive) |
| O=C(Nc1cccnc1)c1cc([N+](=O)[O-])ccc1Cl | -5.04% (inactive) |
| Cc1ccc(N2C(=O)CC(Nc3cccc4ccccc34)C2=O)cc1 (stereo not drawn) | -3.84% (inactive) |
| O=C(O)c1ccc(N/N=C/c2ccc3ncccc3c2)cc1 | 50.4% (active) |

Source: PubChem BioAssay AID493091 (Sanford-Burnham Center for Chemical Genomics, 2011)
